Results: ChEMBL document CHEMBL4177752, “Discovery of Novel Schizocommunin Derivatives as Telomeric G-Quadruplex Ligands That Trigger Telomere Dysfunction and the Deoxyribonucleic Acid (DNA) Damage Response” (J Med Chem, 2018)
The source made the active and inactive calls. No cut-off for these calls is given here.

Experiments:
HeLa = experiment: Antiproliferative activity against human HeLa cells after 48 hrs by MTT assay; format: functional, cell-based
Summary of the method: (§1)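 Cells seeded at 5.0×10^3 per well and exposed to a range of compound concentrations for 48 h. MTT (2.5 mg/mL solution) was then added for 4 h, formazan was dissolved in DMSO, and OD was read at 570 nm. HL-60 was grown in RPMI-1640 with 10% FBS, the other lines in DMEM with 10% FBS, at 37 °C and 5% CO2. Triplicates; IC50 taken from mean OD versus concentration curves.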

HL-60 = experiment: Antiproliferative activity against human HL60 cells after 48 hrs by MTT assay; format: functional, cell-based; conditions: HL-60, 48 h; summary of the method: as §1
[1] = Stabilization of F10T hairpin duplex DNA (unknown origin) assessed as change in melting temperature at 1 uM by FRET assay
Summary of the method: (§2)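 FRET melting: 0.2 µM F21T or F10T (FAM/TAMRA-labelled), with or without 1.0 µM ligand, in 10 mM Tris-HCl pH 7.4 with 60 mM KCl. Excitation 470 nm, emission 530 nm, read every 1 °C from 37–99 °C at 1 °C/min with a 30 s hold. ΔTm = Tm(DNA+ligand) − Tm(DNA).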

U2OS = experiment: Antiproliferative activity against human U2OS cells after 48 hrs by MTT assay; format: functional, cell-based; summary of the method: as §1
Quadruplex DNA [2] = experiment: Binding affinity to HTG21 telomeric G-quadruplex DNA (unknown origin) by SPR method; format: nucleic-acid assay
Summary of the method: (§3)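 SPR: biotinylated HTG21 or hairpin DNA (200 nM) was folded in 50 mM Tris-HCl pH 7.4 with 100 mM KCl and captured to about 1,000 RU on an NLC chip against a blank reference cell. Ligand at 0.625–40 µM was injected at 25 µL/min (400 s association, 300 s dissociation) at 25 °C. The chip was regenerated with 1 M KCl and blank sensorgrams were subtracted.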

Quadruplex DNA [3] = experiment: Stabilization of F21T telomeric G-quadruplex DNA (unknown origin) assessed as change in melting temperature at 1 uM by FRET assay; format: nucleic-acid assay; summary of the method: as §2
A549 = experiment: Antiproliferative activity against human A549 cells after 48 hrs by MTT assay; format: functional, cell-based; conditions: A549, 48 h; summary of the method: as §1
SiHa = experiment: Antiproliferative activity against human SiHa cells after 48 hrs by MTT assay; format: functional, cell-based; summary of the method: as §1
[4] = Binding affinity to hairpin duplex DNA (unknown origin) at 40 uM by SPR method; summary of the method: as §3

| Structure (SMILES) | IC50 (HeLa) [µM] | IC50 (HL-60) [µM] | ΔTm [1] [°C] | IC50 (U2OS) [µM] | Kd (Quadruplex DNA [2]) [µM] | ΔTm (Quadruplex DNA [3]) [°C] | IC50 (A549) [µM] | IC50 (SiHa) [µM] | Activity [4] |
| --- | --- | --- | --- | --- | --- | --- | --- | --- | --- |
| O=C1Nc2ccccc2/C1=C/c1nc2cc(NCCCN3CCOCC3)c(F)cc2c(=O)[nH]1 | > 50 | > 50 | 0.1 | > 50 | > 40 | 8.6 | > 50 | > 50 | inactive |
| CN(C)CCCN(CCCN(C)C)c1cc2nc(/C=C3\C(=O)Nc4ccccc43)[nH]c(=O)c2cc1F | 48.6 | 16.1 | 0.2 | > 50 | 23 | 12.6 | > 50 | 10.1 | inactive |
| CN1CCN(c2ccc3c(c2)NC(=O)/C3=C\c2nc3cc(NCCN4CCCCC4)c(F)cc3c(=O)[nH]2)CC1 | 20.5 | 2.8 | 0.2 | 3.6 | > 40 | 18.7 | 1.8 | 5.4 | inactive |
| CCN(CC)CCNc1cc2nc(/C=C3\C(=O)Nc4cc(N5CCN(C)CC5)c(F)cc43)[nH]c(=O)c2cc1F | 9 | 1.7 | 0.3 | 8.2 | 22 | 23.1 | 6.1 | 12.4 | inactive |
| CN1CCN(CCCNc2cc3nc(/C=C4\C(=O)Nc5cc(N6CCN(C)CC6)c(F)cc54)[nH]c(=O)c3cc2F)CC1 | 8.8 | 3.3 | 0.1 | 12.7 | 9.6 | 19.8 | 9.7 | 2.8 | inactive |
| CN1CCN(c2cc3c(cc2F)/C(=C/c2nc4cc(NCCCN5CCCC5)c(F)cc4c(=O)[nH]2)C(=O)N3)CC1 | 9 | 2.9 | 0.3 | 16.4 | 7.9 | 23.6 | 25.3 | 9.4 | inactive |
| O=C1Nc2cc(N3CCOCC3)c(F)cc2/C1=C/c1nc2cc(NCCCN3CCOCC3)c(F)cc2c(=O)[nH]1 | > 50 | > 50 | 0.2 | > 50 | > 40 | 5.2 | > 50 | > 50 | inactive |
| CN(C)CCCN(C)c1cc2c(cc1F)/C(=C/c1nc3cc(N4CCN(C)CC4)c(F)cc3c(=O)[nH]1)C(=O)N2 | 12.8 | 3.2 | 0.2 | 9.4 | > 40 | 15.6 | 10.4 | 3.5 | inactive |
| CCN(CC)CCCNc1cc2nc(/C=C3\C(=O)Nc4cc(N5CCN(C)CC5)ccc43)[nH]c(=O)c2cc1F | 10 | 5.4 | 0.2 | 7.6 | 7.4 | 20.6 | 2.3 | 2.8 | inactive |
| O=C1Nc2cc(N3CCOCC3)c(F)cc2/C1=C/c1nc2cc(NCCCN3CCCC3)c(F)cc2c(=O)[nH]1 | > 50 | 3.8 | 0.3 | > 50 | > 40 | 8.4 | > 50 | 42.5 | inactive |
| CCN(CC)CCCNc1cc2nc(/C=C3\C(=O)Nc4ccccc43)[nH]c(=O)c2cc1F | > 50 | 7.5 | 0.1 | 12.6 | > 40 | 10 | 8.6 | 23.4 | inactive |
| CCN(CC)CCCNc1cc2nc(/C=C3\C(=O)Nc4cc(N5CCOCC5)c(F)cc43)[nH]c(=O)c2cc1F | 34.3 | 4.2 | 0.1 | 32.4 | > 40 | 9 | > 50 | 43.6 | inactive |
